Assay results published in publication PMC5529739 (CPT: Pharmacometrics & Systems Pharmacology, 2017).

Columns and labels:
[1] = Population PK model of selexipag and ACT-333679 in PAH patients; assay type: in vivo, human; details: for Vd/F: human, plasma, oral; for AUC over a dosing interval at steady state, higher in PAH patients than in healthy subjects: patient model vs healthy subject model
[2] = test system: human IP receptor; details: human pulmonary arterial smooth muscle cells, cellular shape change; cited from earlier work
[3] = test system: platelet aggregation; details: clinically relevant concentrations, healthy subjects; cited from earlier work
[4] = range 100–1,800 μg; cited from earlier work
[5] = assay type: in vivo, human
Method in brief: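 Oral b.i.d. dosing titrated in 200 μg steps to each patient's tolerated dose, max 1,600 μg b.i.d. Trough plasma samples at baseline and weeks 4–52, plus one week-16 window sample. Model-predicted steady-state AUC at the individual maintenance dose gave AUCcombined (1/38 parent + 37/38 metabolite); placebo exposure was set to 2.5 ng/mL. Lab values were averaged per subject over weeks 8–52, not imputed, and fitted by log-linear regression on log10 exposure and baseline.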

[6] = cited from earlier work
[7] = PAH patients, population estimate
[8] = body weight 96 kg vs reference patient 70 kg
[9] = total bilirubin 5 μmol/L vs reference 10 μmol/L
[10] = total bilirubin 25 μmol/L vs reference 10 μmol/L

SMILES: CC(C)N(CCCCOCC(=O)O)c1cnc(-c2ccccc2)c(-c2ccccc2)n1 [ACT‐333679]
- k43, transfer rate constant peripheral to central compartment ACT-333679 [1, 7]: 0.18 h⁻¹
- AUCss, covariate effect on exposure over a steady-state dosing interval [1, 8]: −10%
- Vd/F [1]: 4.65 L
- AUCss, covariate effect on exposure over a steady-state dosing interval ([1]; male vs female): −13%
- AUC over a dosing interval at steady state, higher in PAH patients than in healthy subjects [1]: 20%
- Body weight on Vm/F, covariate effect ([1]; power coefficient, Vm=Vm,pop (bw/70)^coefficient): 0.88
- AUCss, covariate effect on exposure over a steady-state dosing interval [1, 9]: −20%
- AUCss, covariate effect on exposure over a steady-state dosing interval [1, 10]: +30%
- Potency in activating the human IP receptor relative to selexipag [2]: 37 fold
- Effect on platelet aggregation [3]: no effect

SMILES: CC(C)N(CCCCOCC(=O)NS(C)(=O)=O)c1cnc(-c2ccccc2)c(-c2ccccc2)n1 [selexipag, Selexipag]
- k12, transfer rate constant central to peripheral compartment selexipag [1, 7]: 0.09 h⁻¹
- k21, transfer rate constant peripheral to central compartment selexipag [1, 7]: 0.06 h⁻¹
- ka, absorption rate constant [1, 7]: 0.71 h⁻¹
- kmet, metabolism rate constant selexipag to ACT-333679 [1, 7]: 0.67 h⁻¹
- CL/F, apparent selexipag clearance ([1]; PAH patients, population estimate, 70 kg, total bilirubin 10 μmol/L): 19.10 L/h
- AUCss, covariate effect on exposure over a steady-state dosing interval ([1]; body weight 51 kg vs reference patient 70 kg): +30%
- AUCss, covariate effect on exposure over a steady-state dosing interval [1, 8]: −20%
- Vd/F [1]: 12.9 L
- AUCss, covariate effect on exposure over a steady-state dosing interval ([1]; male vs female): No change
- AUC over a dosing interval at steady state, higher in PAH patients than in healthy subjects [1]: 30%
- Total bilirubin on CL/F, covariate effect ([1]; power coefficient, CL=CLpop (bilirubin/10)^coefficient, bilirubin at baseline): −0.40
- Body weight on CL/F, covariate effect ([1]; power coefficient, CL=CLpop (bw/70)^coefficient): 0.61
- Body weight on Vp/F, covariate effect ([1]; power coefficient, Vp=Vp,pop (bw/70)^coefficient): 1.2
- AUCss, covariate effect on exposure over a steady-state dosing interval [1, 9]: −20%
- AUCss, covariate effect on exposure over a steady-state dosing interval [1, 10]: +30%
- Dose proportionality of PK [4]: dose‐proportional
- Probability of a treatment-emergent AE of hemorrhage and gastrointestinal hemorrhage: relationship to exposure ([5]; AUCcombined at steady state): no statistically significant relationship to exposure
- Total bilirubin, model-predicted ([5]; at the highest exposure, 12.03 μmol/L with placebo): 10.58 µmol/L
- Hemoglobin, model-predicted ([5]; at the highest exposure, 138.84 G/L with placebo): 134.58 G/L
- Plasma NT pro-BNP, model-predicted ([5]; at the highest exposure, 667 with no exposure (placebo)): 475 ng/mL
- 6-MWD at steady state, model-predicted ([5]; at the highest predicted steady-state exposure, reference patient, 369 m on placebo): 392 m
- Hazard ratio for a primary endpoint event (death or a complication associated with underlying PAH) vs placebo ([6]; 99% confidence interval 0.46–0.78, P < 0.001): 0.6
- NT pro-BNP levels in the presence of selexipag [6]: significantly lower
- 6-MWD difference between placebo and selexipag ([6]; week 26, across doses): 12 m
- Effect on platelet aggregation [3]: no effect
